Results taken from ChEMBL document CHEMBL3588754, “Parallel Synthesis of Hexahydrodiimidazodiazepines Heterocyclic Peptidomimetics and Their in Vitro and in Vivo Activities at μ (MOR), δ (DOR), and κ (KOR) Opioid Receptors” (J Med Chem, 2015).
pEC50, pKi: −log10 of the molar value. Activity calls are given as the source filed them.

Assays:
[1] = biological target: Mu-type opioid receptor (Rattus norvegicus, UniProt P33535); assay: Displacement of [3H]DAMGO from mu opioid receptor in rat cortices by competition binding assay
In short: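 Rat cortex membranes were prepared in 50 mM Tris pH 7.4, preincubated at 37 °C for 30 min, and resuspended with 2 mg/mL bovine serum. Assay used 2 nM [3H]DAMGO. Binding was stopped by filtration through BSA-soaked GF/B filters, followed by scintillation counting. IC50 was converted to Ki. Values are mean ± SD of two experiments, each in duplicate.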

[2] = biological target: Kappa-type opioid receptor (Cavia porcellus, UniProt P41144); assay: Displacement of [3H]U69593 from kappa opioid receptor in guinea pig cortices and cerebella by competition binding assay
In short: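 Guinea pig cortex and cerebellum membranes were prepared in 50 mM Tris pH 7.4 with 10 mM MgCl2. Assay used 2 nM [3H]U69,593, incubated 2 h at 25 °C. Unlabeled U50,488 defined nonspecific binding. Filtration was through GF/B filters, with scintillation counting. Ki is mean ± SD of two experiments, each in duplicate.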

[3] = biological target: Delta-type opioid receptor (Rattus norvegicus, UniProt P33533); assay: Displacement of [3H]DPDPE from delta opioid receptor in rat cortices by competition binding assay
In short: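 Rat cortex membranes were prepared in 50 mM Tris pH 7.4 with 10 mM MgCl2 and 200 μM PMSF. Assay used 2 nM [3H]DPDPE, incubated 2.5 h at 25 °C. Unlabeled DPDPE defined nonspecific binding. Filtration was through BSA-soaked GF/B filters, with scintillation counting. Ki is mean ± SD of two experiments, each in duplicate.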

[4] = biological target: Delta-type opioid receptor (Homo sapiens, UniProt P41143); assay: Agonist activity at delta opioid receptor (unknown origin) expressed in CHO-K1 cells assessed as inhibition of forskolin-induced cAMP accumulation by FRET assay; type: functional, cell-based
In short: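 CHO cells stably expressing DOR, plated at 20 000 cells/well (figure legend: 100 000). Exposed to test agent with 4 μM forskolin (legend: 1 μM) in 1× PBS with 1 mM […] for 30 min at rt. HTRF cAMP read-out with europium cryptate and d2 in lysis buffer for 1 h. EC50 ± SEM from three experiments, two replicates each.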

[5] = test system: Mus musculus; assay: Antinociceptive effect in icv dosed C57BL/6 mouse assessed as tail withdrawal latency measured up to 2 hrs by 55 degC Warm water tail withdrawal assay; type: functional
[6] = test system: Mus musculus; assay: Antinociceptive effect in ip dosed C57BL/6 mouse assessed as tail withdrawal latency measured up to 2 hrs by 55 degC Warm water tail withdrawal assay; type: functional; conditions: C57BL/6, Tail
[7] = test system: Mus musculus; assay: Antinociceptive effect in po dosed C57BL/6 mouse assessed as tail withdrawal latency measured up to 2 hrs by 55 degC Warm water tail withdrawal assay; type: functional; conditions: C57BL/6, Tail
[8] = test system: Mus musculus; assay: Antinociceptive effect in icv treated C57BL/6 mouse assessed as tail withdrawal latency at 30 nM, icv measured up to 2 hrs by 55 degC Warm water tail withdrawal assay; type: functional
[9] = test system: Mus musculus; assay: Antinociceptive effect in C57BL/6 mouse assessed as tail withdrawal latency at 10 mg/kg, ip measured up to 2 hrs by 55 degC Warm water tail withdrawal assay; type: functional
[10] = test system: Mus musculus; assay: Antinociceptive effect in C57BL/6 mouse assessed as tail withdrawal latency at 30 mg/kg, po measured up to 2 hrs by 55 degC Warm water tail withdrawal assay; type: functional
[11] = test system: Mus musculus; assay: Antinociceptive effect in icv dosed C57BL/6 mouse assessed as tail withdrawal latency measured up to 2 hrs by 55 degC Warm water tail withdrawal assay in presence of 0.5 mg/kg, sc naltrindole; type: functional, organism-based
[12] = test system: Mus musculus; assay: Analgesic activity in ip dosed C57BL/6 mouse assessed as inhibition of acetic acid-induced writhing response measured after 5 mins by acetic acid writhing assay; type: functional; conditions: C57BL/6, ip
In short: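 Adult male C57BL/6J mice, eight per dose, were given a single graded ip dose in 1:1:8 ethanol/Tween-80/saline vehicle. After 25 min they received 0.9% acetic acid ip. Writhes were counted for 15 min starting 5 min later. % antinociception was taken relative to the ip vehicle group, and ED50 with 95% CI was obtained by regression.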

[13] = test system: Mus musculus; assay: Antinociceptive effect in icv dosed MOR knock out C57BL/6 mouse assessed as tail withdrawal latency measured up to 2 hrs by 55 degC Warm water tail withdrawal assay; type: functional, organism-based
[14] = test system: Mus musculus; assay: Antinociceptive effect in icv dosed KOR knock out C57BL/6 mouse assessed as tail withdrawal latency measured up to 2 hrs by 55 degC Warm water tail withdrawal assay; type: functional, organism-based
[15] = test system: Mus musculus; assay: Antinociceptive effect in icv dosed C57BL/6 mouse assessed as tail withdrawal latency measured up to 2 hrs by 55 degC Warm water tail withdrawal assay in presence of 4 nmol, icv ICI174864; type: functional, organism-based
[16] = test system: Mus musculus; assay: Antinociceptive effect in C57BL/6 mouse assessed as tail withdrawal latency measured at 30 nM, icv up to 2 hrs by 55 degC Warm water tail withdrawal assay in presence of 30 nM, icv naloxone methiodide on same side of blood brain barrier impermeable opioid antagonist; type: functional, organism-based
In short: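 Adult male C57BL/6J mice, 55 °C warm-water tail withdrawal. Naloxone methiodide pretreatment (30 nmol icv or 30 mg/kg sc) 30 min before the test agent (30 nmol icv in 50% DMSO/saline, or 10 mg/kg ip in 1:1:8 ethanol/Tween-80/saline). Read 30 min after the test agent. % antinociception vs baseline latency with 15 s cutoff. n = 8, mean ± SEM, one-way ANOVA/Tukey.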

[17] = test system: Mus musculus; assay: Antinociceptive effect in C57BL/6 mouse assessed as tail withdrawal latency measured at 10 mg/kg, ip […] by 55 degC Warm water tail withdrawal assay in presence of 30 mg/kg, sc naloxone methiodide on same side of blood brain barrier impermeable opioid antagonist; type: functional, organism-based
[18] = test system: Mus musculus; assay: Antinociceptive effect in C57BL/6 mouse assessed as tail withdrawal latency measured at 30 nM, icv […] by 55 degC Warm water tail withdrawal assay in presence of 30 nM, icv naloxone methiodide on other side of blood brain barrier impermeable opioid antagonist; type: functional, organism-based
[19] = test system: Mus musculus; assay: Antinociceptive effect in C57BL/6 mouse assessed as tail withdrawal latency […] by 55 degC Warm water tail withdrawal assay in presence of 30 mg/kg, sc naloxone methiodide on other side of blood brain barrier impermeable opioid antagonist; type: functional, organism-based
[20] = test system: Mus musculus; assay: Antinociceptive effect in C57BL/6 mouse assessed as tail withdrawal latency measured up to 2 hrs by 55 degC Warm water tail withdrawal assay in presence of 10 mg/kg, ip morphine; type: functional, organism-based
In short: (§1)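 Test agent given to male C57BL/6J mice 2 h before agonist challenge: morphine 10 mg/kg ip, U50,488 10 mg/kg ip, or SNC-80 100 nmol icv. 55 °C warm-water tail withdrawal read 30 min after the agonist. % antinociception relative to baseline latency with 15 s cutoff.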

[21] = test system: Mus musculus; assay: Antinociceptive effect in C57BL/6 mouse assessed as tail withdrawal latency measured up to 2 hrs by 55 degC Warm water tail withdrawal assay in presence of 100 nM, icv SNC80; type: functional, organism-based; in short: as §1
[22] = test system: Mus musculus; assay: Antinociceptive effect in C57BL/6 mouse assessed as tail withdrawal latency measured up to 2 hrs by 55 degC Warm water tail withdrawal assay in presence of 10 mg/kg, ip U50488; type: functional, organism-based; in short: as §1
[23] = test system: Serum; assay: Drug uptake in C57BL/6 mouse serum at 30 mg/kg, po after 30 mins by LC-MS/MS analysis; type: ADME, organism-based; conditions: in vivo, 0.5 h
In short: (§2)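 Male C57BL/6J mice dosed orally at 30 mg/kg in 1:1:8 ethanol/Tween-80/saline, killed at 30, 60, or 90 min. Serum deproteinized with 4 volumes of cold MeCN. Perfused brains homogenized. Supernatants dried and reconstituted in 20% MeCN. C18 LC–MS/MS with summed ion-transition peak areas. Two mice per time point, mean peak area ± SEM.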

[24] = test system: Brain; assay: Drug uptake in C57BL/6 mouse brain at 30 mg/kg, po after 30 mins by LC-MS/MS analysis; type: ADME, organism-based; conditions: in vivo, 0.5 h; in short: as §2
[25] = test system: Mus musculus; assay: Antinociceptive tolerance in C57BL/6 mouse assessed as tail withdrawal latency measured treated at 5 nmol, icv first dose second dose after 8 hrs by 55 degC Warm water tail withdrawal assay; type: functional
In short: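 Acute tolerance was tested in C57BL/6J mice, 8 per dose. The first icv dose was given at time 0: 3 nmol morphine or 5 nmol test agent. A second icv dose between 0.3 and 100 nmol followed 8 h later. Tail withdrawal at 55 °C was measured 30 min after the second injection. Tolerance was judged from the shift in ED50 between single and repeated treatment.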

[26] = test system: Mus musculus; assay: Toxicity in C57BL/6 mouse assessed as coordinated locomotor activity at 30 nM, icv up to 60 mins; type: organism-based; conditions: in vivo, icv_or_intrathecal, 1 h, 0.03 µM
In short: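 Rotorod test after seven habituation trials, the last used as baseline. Test agent 30 nmol icv, vehicle 50% DMSO/saline. Accelerating trials (0–20 rpm, 180 s max) from 10 min over 60 min. Latency to fall expressed as % change from baseline. n = 8–16 per group, repeated-measures/two-way ANOVA with Tukey.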

How did the pKi [1] turn out when `Oc1ccc(C[C@H]2CN3C(=CC4=NC[C@H](Cc5ccc(O)cc5)N4C[C@@H]3Cc3ccccc3)N2)cc1` was run?
Its pKi is 6.22.

What about the pKi [2] of the same compound?
The pKi was 5.62.

And the pKi [3]?
The pKi was 7.16.

`CC(C)C[C@H]1CN2C(=CC3=NC[C@H](C(C)C)N3C[C@@H]2Cc2ccc(O)cc2)N1CCc1ccccc1` was tested. Which pKi [2] did it give?
The pKi was 7.64.

And the pKi [3]?
Its pKi is 7.49.

What about the pEC50 [4] of the same compound?
The pEC50 was 6.44.

What about the Activity [5] of the same compound?
Its Activity is “Dose-dependent effect”.

What about the ED50 [6] of the same compound?
Its ED50 is 5.09 mg/kg.

And the ED50 [7]?
Its ED50 is 23.2 mg/kg.

What about the Time [8] of the same compound?
Its Time is 80 min.

And the Time [9]?
Its Time is 80 min.

What about the Time [10] of the same compound?
The Time was 110 min.

What about the inhibition [11] of the same compound?
Its inhibition is “inactive”.

What about the ED50 [12] of the same compound?
Its ED50 is 0.07 mg/kg.

And the inhibition [13]?
The inhibition was “inactive”.

What about the inhibition [14] of the same compound?
Its inhibition is “inactive”.

What about the inhibition [15] of the same compound?
Its inhibition is “inactive”.

What about the inhibition [16] of the same compound?
The inhibition was “inactive”.

And the inhibition [17]?
The inhibition was “inactive”.

What about the Activity [18] of the same compound?
The Activity was “Active”.

And the Activity [19]?
The Activity was “Active”.

And the Activity [20]?
The Activity was “Active”.

And the Activity [21]?
Its Activity is “Active”.

And the Activity [22]?
Its Activity is “Active”.

What about the Drug uptake [23] of the same compound?
The Drug uptake was “Active”.

And the Drug uptake [24]?
The Drug uptake was “Not Active”.

And the ED50 [25]?
The ED50 was 2.32 nmol.

And the Activity [26]?
Its Activity is “Non-toxic”.

Which results are given for `CC(C)C[C@H]1CN2C(=CC3=NC[C@H](Cc4ccccc4)N3C[C@@H]2Cc2ccc(O)cc2)N1CCc1ccccc1`?
pKi [1]: 6.02; pKi [2]: 6.19; pKi [3]: 7.43; pEC50 [4]: 5.79

`Oc1ccc(C[C@H]2CN3C(=CC4=NC[C@H](Cc5ccccc5)N4C[C@@H]3Cc3ccc(O)cc3)N2)cc1` was tested. Which pKi [1] did it give?
The pKi was 5.93.

And the pKi [2]?
The pKi was 5.38.

What about the pKi [3] of the same compound?
Its pKi is 6.47.

Which results are given for `CC(C)C[C@H]1CN2C(=CC3=NC[C@H](C(C)C)N3C[C@@H]2Cc2ccccc2)N1CCc1ccccc1`?
pKi [1]: 5.56; pKi [2]: 5.85; pKi [3]: 5.99

`Oc1ccc(C[C@H]2CN3C(=CC4=NC[C@H](Cc5ccc(O)cc5)N4C[C@@H]3Cc3ccc(O)cc3)N2)cc1` was tested. Which pKi [1] did it give?
Its pKi is 6.26.

What about the pKi [2] of the same compound?
The pKi was 5.43.

And the pKi [3]?
Its pKi is 6.50.

How did the pKi [1] turn out when `CC(C)C[C@H]1CN2C(=CC3=NC[C@H](C(C)C)N3C[C@@H]2Cc2ccc(O)cc2)N1` was run?
Its pKi is 5.92.

And the pKi [2]?
The pKi was 6.68.

What about the pKi [3] of the same compound?
The pKi was 6.67.

How did the pKi [1] turn out when `CC(C)C[C@H]1CN2C(=CC3=NC[C@H](C(C)C)N3C[C@@H]2Cc2ccccc2)N1` was run?
The pKi was under 5.00.

What about the pKi [2] of the same compound?
Its pKi is 5.97.

What about the pKi [3] of the same compound?
The pKi was at most 5.00.

What does the source list for `Oc1ccc(C[C@H]2CN3C(=CC4=NC[C@H](Cc5ccc(O)cc5)N4C[C@@H]3Cc3ccccc3)N2CCc2ccccc2)cc1`?
pKi [1]: 6.41; pKi [2]: 6.12; pKi [3]: 7.30
